Bioassay records (PubChem BioAssay)
C2C12 statin – protects C2C12 myotubes from simvastatin toxicity | ATP luminescence, 48 h; scaled: DMSO 0, geranylgeraniol control 100 | rescue of ATP level, % at 7.49 µM | 330,000 compounds, 0.78% hits;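 active = mean ATP rescue above about 67%, or every replicate alone reaching that limit, limit read from the data, passing the limit was not always enough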;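 note: myotubes were challenged with 10 µM simvastatin during compound exposure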
Cneo AK release – causes C. neoformans cell lysis; AID 651654; adenylate kinase release luminescence, 4 h; normalised: neutral wells 0, clomiphene wells 100; 360,000 compounds, 0.2% hits; lysis activity, % at 15 µM;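 active = mean lysis activity across replicates of at least 80%, whatever share of replicates individually reach that level; inactive = mean lysis activity below 80%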
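Assay system: C. neoformans cells. Amount: yeast cell density of 5 × 10^6 cells/mL. Technique: AK luminescence. Buffer or medium: YPD. Times: static 4 h at 37 °C with compound, 1 h detection. Dosing: single-point compound dose. Read-out: lysis from increased AK signal.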
SIRT5 inh – inhibitors of human sirtuin-5 desuccinylase; Q9NXA8; Purified SirT5, succinyl-peptide AMC, trypsin-coupled fluorescence; inhibition, % at 15 µM; 330,000 compounds, 1.1% hits; AID 652115; in the data active = inhibition above about 15%
Target sequence (Q9NXA8 whole entry, looked up): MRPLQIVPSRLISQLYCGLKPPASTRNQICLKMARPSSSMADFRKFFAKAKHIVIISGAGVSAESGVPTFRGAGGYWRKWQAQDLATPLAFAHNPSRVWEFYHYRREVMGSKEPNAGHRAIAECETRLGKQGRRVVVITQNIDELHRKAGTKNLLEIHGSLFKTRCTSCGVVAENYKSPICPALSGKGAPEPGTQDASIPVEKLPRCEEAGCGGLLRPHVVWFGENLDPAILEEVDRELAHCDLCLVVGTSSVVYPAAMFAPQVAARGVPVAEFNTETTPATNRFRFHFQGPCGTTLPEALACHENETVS
S100A4 inh HTS – inhibitors of human S100A4 binding to myosin IIA peptide. P26447. S100A4/TAMRA-MyoIIA peptide fluorescence polarization. inhibition, % at 10.7 µM. 360,000 compounds, 0.14% hits;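 active = mean inhibition of at least 70% across replicates, with every replicate also reaching that level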
Target sequence (P26447 whole entry, looked up): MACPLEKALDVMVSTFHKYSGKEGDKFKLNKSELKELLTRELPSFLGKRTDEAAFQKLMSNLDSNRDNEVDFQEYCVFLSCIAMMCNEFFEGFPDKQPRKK
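Material: human S100A4 monomer with TAMRA-labelled myosin IIA peptide; buffer or medium: HEPES pH 7.2 with CaCl2, KCl, NaCl, DTT, Triton; compound dosing: one concentration per compound; schedule: 5 min incubation before reading; benchmarks: neutral control DMSO, positive control TFP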
PGC1a acetyl inh – PGC1a acetylation modulation, inhibitor mode; U2OS PGC1a acetylation, AlphaScreen anti-acetyl-lysine; with virally co-expressed GCN5 acetyltransferase; inhibition, % at 15.6 µM; 350,000 compounds, 0.17% hits;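 active = every replicate shows inhibition of at least 40%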
rRNA inh HTS – selective bacterial rRNA inhibition in E. coli. E. coli WT GFP vs humanized-ribosome RFP mutants, fluorescence, 24 h; active compounds read low; DMSO median 0, no signal -100. GFP signal change (wild-type ribosome), % (concentration not given with the values). 350,000 compounds, 1.6% hits. AID 720706;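 active = significant combined selectivity score with lowered wild-type GFP, culture density cut under 30%, mutant RFP and density less affected; inactive = any of these conditions unmet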
Of the large screens only hits and unclear results are named; the others gave an inactive call. Hits are enriched below; roughly 3% of the tested compounds scored in any of these assays.

CO[C@@H](CN(C)S(=O)(=O)c1ccc(Cl)cc1)[C@H](C)CN([C@H](C)CO)S(=O)(=O)c1cccc(Cl)c1	SIRT5 inh 16
CN1C(=O)c2cc(NC(=O)c3cccs3)ccc2OC[C@@H]2O[C@@H](CC(=O)NCC(F)(F)F)CC[C@@H]21	none
COc1ccc(NC(=O)N[C@@H]2CC[C@H](CCn3cc(-c4ccc(OC)cc4)nn3)O[C@H]2CO)cc1	none
Cc1nc2nc(COc3ccccc3)nn2c(C)c1Cl	C2C12 statin 73.2 (no result: SIRT5 inh, S100A4 inh HTS, rRNA inh HTS)
Cc1nc(-c2cccc(NC(=O)c3cccc(S(=O)(=O)N4CCCC4)c3)c2)cs1	rRNA inh HTS -29.4
COc1ccc2c3c([nH]c2c1)[C@@H](CO)N(C(C)=O)CC31CCN(C(=O)CN2CCOCC2)CC1	none (no result: C2C12 statin, Cneo AK release)
CCNC(=O)C[C@@H]1CC[C@H](NC(=O)C2CCOCC2)[C@@H](CO)O1	none
COc1ccc2c3c(n(C)c2c1)[C@H](CO)N(C(=O)C1CCCC1)CC31CN(C)C1	none (no result: C2C12 statin, Cneo AK release, PGC1a acetyl inh)
Cc1ccc(CNc2nc(N)c([N+](=O)[O-])c(Nc3ccc(F)cc3)n2)cc1	C2C12 statin 123 (no result: SIRT5 inh, S100A4 inh HTS, rRNA inh HTS)
COc1ccccc1CNC(=O)C[C@H]1CC[C@H](NC(=O)CN(C)C)[C@@H](CO)O1	none
c1ccc2c(CCNc3ncnc4nc[nH]c34)cccc2c1	C2C12 statin 86 (no result: SIRT5 inh, S100A4 inh HTS, rRNA inh HTS)
O=c1[nH]c2cc(Cl)ccc2n1-c1ccccc1	C2C12 statin 100 (no result: SIRT5 inh, S100A4 inh HTS, rRNA inh HTS)
C=CCn1c(Sc2ncc([N+](=O)[O-])s2)n[nH]c1=O	rRNA inh HTS -28 (no result: C2C12 statin)
COc1cccc(Nc2nc(N)c([N+](=O)[O-])c(NCc3ccccc3)n2)c1	rRNA inh HTS -34 (no result: C2C12 statin)
Cc1nc2ccccc2n1Cc1ccc(Br)cc1	rRNA inh HTS -47.0 (no result: C2C12 statin)
COc1ccc(C2NC(=S)NC3=C2CCc2cc(OC)ccc23)cc1 (stereo not drawn)	C2C12 statin 90 (no result: SIRT5 inh, S100A4 inh HTS, rRNA inh HTS)
Cc1cccc(-c2noc(CCC(=O)NCc3ccco3)n2)c1	none (no result: rRNA inh HTS)
N=c1c(C(=O)NCC2CCCO2)cc2c(=O)n3ccccc3nc2n1C1CCCC1 (stereo not drawn)	none
O=C(Nc1cscc1S(=O)(=O)c1ccccc1)c1ccccc1Cl	rRNA inh HTS -22 (no result: C2C12 statin, SIRT5 inh)
COC1=CC(=Cc2c(N)n3nc(CC(=O)N4CCCCC4)sc3nc2=O)C=C(OC)C1=O	SIRT5 inh 32
O=C(C[C@@H]1C=C[C@@H](NC(=O)c2cccc(F)c2)[C@H](CO)O1)NCCN1CCCC1	Cneo AK release 95
O=C(C1CCCC1)N1CC2(C1)[C@@H](c1ccccc1)[C@@H](CO)N2C(=O)c1cccnc1	none (no result: C2C12 statin, Cneo AK release, PGC1a acetyl inh)
C[C@@H]1CCCCO[C@@H](CN(C)C(=O)c2ccccc2)[C@H](C)CN([C@@H](C)CO)C(=O)c2cc(NC(=O)C3CCCCC3)ccc2O1	none
CCO[C@@H]1OC(C(=O)NCc2nc3ccccc3[nH]2)=C[C@H](c2csc3ccccc23)[C@H]1CCCO	SIRT5 inh 31
Cc1ccc(C(=O)C(C(=O)/C=C/c2ccccc2)=C2SCCCS2)cc1	C2C12 statin 113 (no result: SIRT5 inh, S100A4 inh HTS, rRNA inh HTS)
COc1ccc(-c2csc(NC(=O)CN3C(=O)NC4(CCCC4)C3=O)n2)cc1	none (no result: PGC1a acetyl inh)
COc1ccc2c3c([nH]c2c1)[C@H](CO)N(Cc1ccncc1)CC31CN(CC2CCOCC2)C1	none (no result: C2C12 statin, Cneo AK release)
CC=Cc1ccc2n(c1=O)C[C@@H]1[C@@H](CO)[C@H](C(=O)NCC3CC3)N(C(=O)CC3CC3)[C@H]21 (mixture of isomers)	none (no result: PGC1a acetyl inh)
CCN(C(=O)CSc1cc(-c2ccccc2)c2ccc(OC)cc2n1)C1CCS(=O)(=O)C1 (stereo not drawn)	none (no result: C2C12 statin, Cneo AK release, PGC1a acetyl inh, rRNA inh HTS)
O=S(=O)(c1ccc(F)cc1)N1CC[C@@H]2[C@H](CO)Nc3ccc(-c4ccccc4F)cc3[C@@H]21	none
Cc1ccc(OCCOc2cccc3ccc(C)nc23)c([N+](=O)[O-])c1	rRNA inh HTS -21 (no result: PGC1a acetyl inh)
CCO[C@H]1OC(C(=O)NCc2nc3ccccc3[nH]2)=C[C@@H](c2csc3ccccc23)[C@@H]1CCCO	none
CC(=O)NNC(=O)CSc1nnc(-c2ccccc2)c(-c2ccccc2)n1	Cneo AK release 93
COc1cccc(-c2ccc3c(c2)[C@@H]2[C@@H](CCN2S(=O)(=O)C2=NC(C)C=N2)[C@H](CO)N3C)c1 (stereo partly drawn)	none (no result: SIRT5 inh, S100A4 inh HTS)
